# rRNA inh HTS – inhibitors of bacterial rRNA selective over humanized ribosomes; AID 720706; GFP signal change (wild-type ribosome), % (concentration not given with the values); E. coli WT GFP vs humanized-ribosome RFP mutants, fluorescence, 24 h; hits give low values; DMSO median 0, no signal -100; hit rate 1.6% among 350,000;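 active means significant combined selectivity score with lowered wild-type GFP, culture density cut under 30%, mutant RFP and density less affected; inactive means any of these conditions unmet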
# SR-BI HDL uptake – inhibitors of mouse SR-BI mediated HDL lipid uptake. AID 488896. ldlA[mSR-BI] CHO cells, DiI-HDL uptake fluorescence, 3 h. inhibition, % at 12.5 µM. hit rate 0.96% among 320,000. Q61009;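 active means mean replicate inhibition of at least 70% and a set share of replicates each scoring 70 or more; inconclusive means meets just one of the two criteria; inactive means fails both criteria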;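 further: 0% = median of neutral control wells and 100% = median of positive control wells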
# dFosB activator – mouse delta FosB homodimer activation; activation, % at 25 µM; AID 493131; purified delta FosB, TAMRA-CDK5 oligo fluorescence polarization; percent of positive-control signal above neutral wells; P13346; hit rate 0.99% among 340,000;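 active means mean activation above about 17%, with every replicate also reaching it, limit read from the data, passing the limit was not always enough; inconclusive means only one of the two conditions met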
# Target sequence (P13346 whole entry, looked up): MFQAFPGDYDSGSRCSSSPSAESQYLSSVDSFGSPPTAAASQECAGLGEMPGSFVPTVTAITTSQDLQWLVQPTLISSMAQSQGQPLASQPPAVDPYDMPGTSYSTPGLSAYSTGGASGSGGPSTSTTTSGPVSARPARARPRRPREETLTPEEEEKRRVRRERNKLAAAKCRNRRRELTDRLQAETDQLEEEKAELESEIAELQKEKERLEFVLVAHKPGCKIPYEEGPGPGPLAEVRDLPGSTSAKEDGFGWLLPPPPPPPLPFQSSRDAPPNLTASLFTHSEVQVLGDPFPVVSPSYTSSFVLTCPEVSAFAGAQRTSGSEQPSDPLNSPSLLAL
# SR-BI uptake up – activators of SR-BI mediated HDL lipid uptake | CHO ldlA[mSR-BI] cells, DiI-HDL uptake fluorescence, 3 h; 100 = double the neutral-control signal | activation, % at 12.5 µM | hit rate 0.096% among 320,000 | AID 504775;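 active means mean replicate activation of at least 60% and every replicate at or above 60%; inconclusive means mean or all-replicate condition met, but not both; inactive means mean below 60% and not all replicates reaching 60%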;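 further: 0% = median plate neutral-control signal and 100% = twice that signal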
#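 Material: SR-BI-overexpressing, LDLR-lacking CHO cells | Dosing: Single compound concentration, delivered by pin transfer | Probe or stimulus: Labelled HDL, 10 µg/mL | Signal: Bottom-read cell fluorescence after medium removal, ex 550/em 595 nm | Schedule: 3 h, 37 °C | Evaluation: HDL uptake via cellular fluorescence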
# Xi reactivation – X-chromosome reactivation activator | XiGFP mouse fibroblasts, % GFP-positive cells imaging, 3 d; cells co-treated with 5-aza-dC sensitizer; scaled so ellipticine positive control = 100% | activation, % at 7.58 µM | hit rate 0.055% among 360,000 | AID 743238;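 active means mean normalized replicate activation at least 10% and every replicate at or above 10%; inconclusive means only one of the two criteria met; inactive means mean below 10% and not all replicates reach 10%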;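 further: 0% = median of on-plate neutral control wells and 100% = ellipticine 6 µM median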
#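 Material: XiGFP fibroblasts, SV40-immortalized. Buffer or medium: DMEM plus 5-aza-dC sensitizer. Compound: single concentration per compound, delivered by pin transfer. Times: 3 days compound exposure. Controls: ellipticine 6 µM.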
# PvdQ acylase – blocks Pseudomonas aeruginosa PvdQ acylase activity. purified PvdQ acylase, fluorescence plate reader. inhibition, % at 10 µM. hit rate 0.063% among 340,000. AID 488965; in the data active means inhibition above about 30%, passing the limit was not always enough; inconclusive means no clear call, values can overlap the other calls;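 further: 0% = vehicle neutral wells and 100% = reference inhibitor wells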
# Starred values were filed as active, the others as inactive; ? = inconclusive; . = no result shown. Rows were chosen to be rich in hits. Some 2.6% of all compounds tested hit in one or more screens of this group.
SMILES,rRNA inh HTS,SR-BI HDL uptake,dFosB activator,SR-BI uptake up,Xi reactivation,PvdQ acylase
Cn1c(SCC(=O)N/N=C/C=C\c2ccccc2[N+](=O)[O-])nc2ccccc21,-3.8,22.7,20.3*,-22.7,0.0,-3.8
Cc1onc(-c2c(Cl)cccc2Cl)c1C(=O)NC1CCCCC1,-40.5,.,-1.8,.,0.0,-2.0
COc1ccc(C(=O)NC(=S)Nc2ccc(CN3CCOCC3)cc2)cc1Br,-21.5*,40.8,-4.2,-40.8,0.0,-7.9
COc1ccc2nc(SCC(=O)Nc3ccccc3OC)[nH]c2c1,-24.1*,7.2,2.5,-7.2,?,-8.0
C(=C\c1sc(Nc2ccccc2)n[n+]1-c1ccccc1)/c1ccccc1,-3.2,66.4,1.2,-66.4,0.1,-6.0
CS(=O)(=O)N1CCCCC1c1cc(C(=O)Nc2ccccc2)no1 (configuration not stated),0.6,.,.,.,0.1,.
COc1ccccc1-n1cnc2cc(NCc3cccs3)ccc21,.,.,-7.5,.,.,-2.9
COc1ccc(CONc2ncnc3nonc23)cc1[N+](=O)[O-],-25.4*,15.9,-4.8,-15.9,0.3,-7.7
CNS(=O)(=O)c1cc(N(C)S(=O)(=O)c2ccc(C)cc2)c(C)cc1C,-44.6*,21.3,-9.3,-21.3,0.0,-4.8
Cc1nc2sc(C(c3cccc(F)c3)N3CCOCC3)c(O)n2n1 (configuration not stated),.,-3.1,-0.1,3.1,.,1.7
CCS(=O)(=O)N1CCCCN2[C@H](CO)[C@@H](c3ccc(C#CC(C)(C)O)cc3)[C@H]2C1,0.8,.,.,.,0.0,.
COc1cc(CN2CCCC(CO)(Cc3ccccc3F)C2)ccc1O (configuration not stated),3.3,-24.5,-2.5,24.5,0.3,-10.6
CCOc1ccc(/C=C(\C(=O)O)c2ccc(S(=O)(=O)N3CCCCC3)s2)cc1OC,-23.0*,-8.9,-4.4,8.9,0.0,0.5
N#CC1(Nc2cccc(Br)c2)C(=O)Nc2ccccc21 (configuration not stated),-5.1,-10.8,-6.6,10.8,-0.1,-13.7
CN(Cc1ccccc1)C(=O)c1[nH]cnc1C(=O)NCc1ccccc1,-28.3*,-3.4,-1.9,3.4,0.0,-13.9
CCCC(=O)N1CC2(CCN(C(=O)C3CCC3)CC2)c2c(n(C)c3cc(OC)ccc23)[C@H]1CO,-3.1,.,.,.,0.3,.
O=C(Cc1ccc([N+](=O)[O-])cc1)Nc1cc(C(F)(F)F)cc(C(F)(F)F)c1,-29.0*,27.1,0.3,-27.1,0.0,0.9
N=C1/C(=C/c2ccc(-c3cccc(C(=O)O)c3)o2)C(=O)N=C2SC=C(c3ccccc3)N12,-20.7*,4.4,-18.7,-4.4,0.0,-0.1
CCCC(C)C(=O)Nc1nc(C)c(-c2csc(Nc3ccc(Cl)cc3)n2)s1 (configuration not stated),2.8,84.7*,-2.0,-84.7,0.1,-16.8
CC(=O)CSc1nc2ccc(Nc3nc(N4CCOCC4)nc(N4CCOCC4)n3)cc2s1,.,53.1,-5.0,-53.1,.,7.3
O=C(c1ccc(F)cc1)N(Cc1ccco1)C1CCS(=O)(=O)C1 (configuration not stated),10.5,-2.5,2.6,2.5,-0.1,8.9
O=C(Nc1ccc(-c2csc(Nc3cccc(C(F)(F)F)c3)n2)cc1)c1cc([N+](=O)[O-])cc(C(F)(F)F)c1,-1.2,91.9*,-5.2,-91.9,0.0,-9.5
COc1ccc(NC(=O)COc2ccc(Br)cc2)c(OC)c1,-2.5,2.9,-4.3,-2.9,0.1,-1.3
CCOCCCNC(=O)C(c1ccc(C)cc1)N(Cc1cccs1)C(=O)c1ccccn1 (configuration not stated),-3.5,-4.8,-0.6,4.8,26.2*,6.2
O=C1c2cccc3c([N+](=O)[O-])ccc(c23)C(=O)N1O,40.3,3.1,-4.8,-3.1,16.8*,-9.5
COc1ccc(C(C)=O)cc1CSc1nnc(-c2ccccc2O)n1-c1ccccc1,-26.6*,7.6,1.0,-7.6,.,-10.4

# High-throughput results from PubChem BioAssay.
